Screening data (PubChem BioAssay)
STAT3 activator: STAT3 signaling activation; U3A cells, IL-6 STAT3-luciferase reporter, luminescence; 100% = signal with IL-6 EC80 alone; activation (% of control), % at 5.6 µM; 0.91% of 190,000 active; AID 871;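 active = activation above the screen-wide mean of compound activation plus 3 SD, cut at about 130% in these data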
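Test system: STAT3-luciferase reporter U3A cells; Detection: reporter luminescence signal; Times: 1 h compound pre-exposure, 6 h IL-6 stimulation, 37 °C; Benchmarks: IL-6-only high control; Also added: IL-6 stimulus at 33 ng/mL final.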
AHR act: human AHR activation; P35869; activation, % at 5 µM; AID 2796; AHR-responsive luciferase reporter cells, luminescence; 2.5% of 320,000 active; in the data active = activation above about 47%
Target sequence (P35869 whole entry, looked up): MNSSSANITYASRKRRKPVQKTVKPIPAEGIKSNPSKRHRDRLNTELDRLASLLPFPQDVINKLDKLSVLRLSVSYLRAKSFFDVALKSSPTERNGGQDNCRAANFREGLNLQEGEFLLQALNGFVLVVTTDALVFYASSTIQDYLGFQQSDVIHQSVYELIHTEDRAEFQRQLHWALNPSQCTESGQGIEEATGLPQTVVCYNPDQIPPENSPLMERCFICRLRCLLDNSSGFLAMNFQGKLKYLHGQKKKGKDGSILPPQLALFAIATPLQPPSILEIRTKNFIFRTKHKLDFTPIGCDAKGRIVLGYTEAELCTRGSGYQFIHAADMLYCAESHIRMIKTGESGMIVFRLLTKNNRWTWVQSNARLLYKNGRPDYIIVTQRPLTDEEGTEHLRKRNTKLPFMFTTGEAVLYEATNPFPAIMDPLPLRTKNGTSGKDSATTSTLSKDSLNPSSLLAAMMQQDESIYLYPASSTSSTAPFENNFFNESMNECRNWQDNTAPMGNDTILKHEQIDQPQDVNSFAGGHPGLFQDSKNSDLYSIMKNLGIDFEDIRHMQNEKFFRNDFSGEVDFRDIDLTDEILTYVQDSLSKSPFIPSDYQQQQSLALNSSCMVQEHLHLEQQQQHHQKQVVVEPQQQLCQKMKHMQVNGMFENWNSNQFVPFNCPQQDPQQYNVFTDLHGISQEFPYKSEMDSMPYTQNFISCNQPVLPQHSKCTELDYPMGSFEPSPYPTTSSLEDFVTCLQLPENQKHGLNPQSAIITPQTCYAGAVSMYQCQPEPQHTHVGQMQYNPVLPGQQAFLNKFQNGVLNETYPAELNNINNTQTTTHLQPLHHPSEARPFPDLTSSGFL
PolyA inh: yeast polyadenylation inhibition. 0.02% of 300,000 active. activity score, % at 12 µM. S. cerevisiae SKY197-pL101 polyadenylation reporter, beta-gal luminescence; efflux-impaired pdr1/pdr3 knockout yeast; score 100 = 6 SD above DMSO. AID 1875;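 active = lowest replicate activity score at least 50, where 100 means six control SD above control mean; inconclusive = lowest score under 50 but half or more replicates reach 50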;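 also: yeast exposed to compound for 9 h at 30 °C; higher score means more reporter readthrough which indicates perturbed polyadenylation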
PERK inhibitor: human PERK inhibition, primary cell-based screen; Q9NZJ5; 0.17% of 220,000 active; CHO PERK-DD fusion, SEAP luminescence translation reporter; inhibition, % at 5.6 µM;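 active = inhibition above the mean inhibition of all tested compounds plus 3 SD, set separately per screening campaign, cut at about 2.9% in these data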;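 also: PERK kinase domain activated by AP20187 dimerizer at 100 nM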
Hsp70 act: switches on Hsp70 transcription | 0.04% of 200,000 active | AID 1203 | activation, % at 10 µM | HeLa Hsp70 promoter luciferase reporter, luminescence; scaled: vehicle 0, proteasome-inhibitor control 100%;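 active = activation above the mean across all tested compounds plus 3 SD, cutoff set per campaign, cut at about 5.5% in these data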
HSF1 inh: HSF1 inhibition; NIH3T3-HGL HSE-luciferase, MG132-induced, luminescence 8 h; stronger effect = lower value; activity change, negative = inhibition, % at 7.5 µM (by protocol); 0.77% of 300,000 active; AID 2098;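 active = more than half of replicate wells show activity change below -50%, luminescence cut by over half; inconclusive = some wells, but at most half, below -50%; inactive = no replicate well below -50%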;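 also: luciferase reports HSF-1 transcriptional activity via heat shock element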
A number is an active result; – = inactive; ? = inconclusive; · = no result given. A selection: hits, their analogues and other compounds. The true share with any hit is near 3.6%.

SMILES | STAT3 activator | AHR act | PolyA inh | PERK inhibitor | Hsp70 act | HSF1 inh
COc1cc(Nc2nnc(C)s2)c(Cl)cc1Cl | – | 71 | – | – | – | –
CCOc1ccc(-c2nnc3ccc(SCC(=O)Nc4nc5ccccc5s4)nn23)cc1 | – | 73 | – | – | – | –
Cc1cc(C)cc(Nc2cc(C)nc3nc(C)nn23)c1 | – | 51.1 | – | – | – | –
O=C(/C=C/c1ccco1)NC(=S)Nc1ccccc1N1CCCC1 | – | 65.1 | – | – | – | –
COc1ccc(OC)c(Nc2nc(-c3sc(NC(=O)C(C)(C)C)nc3C)cs2)c1 | – | 61.3 | – | – | – | –
Cc1ccc([N+](=O)[O-])c(OCCN2CCCCCC2)c1 | – | – | – | – | – | –
Cc1nn(-c2nc3ccccc3[nH]2)c(=O)c2ccccc12 | – | – | – | – | – | -81.3
COc1cccc(-c2sc3ccc(OC)cc3c2C#CCC(C)O)c1 (configuration not stated) | · | – | · | · | · | ·
COc1cccc(OC)c1NC(=O)Cc1nn(C)c(=O)c2ccccc12 | – | – | – | – | – | –
CC1CCCN(C(=O)CSc2nnc(-c3ccc(O)cc3)o2)C1 (configuration not stated) | · | – | – | · | · | -57.1
COc1ccc(NC(=O)CCC(=O)OCc2ccc([N+](=O)[O-])cc2)cc1 | – | – | – | – | – | –
COc1ccc(-n2nc3cc(C)c(NC(=O)CC(C)C)cc3n2)cc1 | – | · | – | – | – | –
COc1ccccc1-c1nnc(NC(=O)C(C)SC2=NCCS2)s1 (configuration not stated) | – | 57.0 | – | – | – | –
FC(F)Oc1ccccc1/C=N/n1cnc2ccccc21 | – | 49.1 | – | – | – | –
O=C(O/N=C1/CCCc2occc21)c1ccc(F)cc1 | – | – | – | – | – | –
COc1cc(OC)cc(C(=O)N[C@H](C(=O)OCC(=O)Nc2ccc3c(c2)OCO3)C(C)C)c1 | · | – | · | · | · | ·
O=C(c1cc(S(=O)(=O)N2CCOCC2)ccc1F)N(CCc1ccccc1)Cc1ccccc1 | · | – | – | · | · | –
CCN(CC)S(=O)(=O)c1ccc(C(=O)NC2=C(C(=O)OC)SCC2)cc1 | – | – | – | – | – | –
CC(C)[C@H](NC(=O)OCc1ccccc1)C(=O)N[C@@H](Cc1c[nH]c2ccccc12)C(=O)O | · | – | – | · | · | –
Cn1c(/C(C#N)=C/Nc2ccccn2)nc2ccccc21 | – | 118.5 | – | – | – | –
Cc1cccc2sc(NNC(=O)c3ccc4c(c3)OCCO4)nc12 | – | 59 | – | – | – | –
Cc1ccc(S(=O)(=O)Nc2c(O)ccc3ccccc23)cc1 | · | 54.1 | – | · | · | –
Cc1ccc(NC(=O)[C@@H](CC(C)C)NC(=O)[C@@H]2Cc3ccccc3CN2)cc1 | · | – | – | · | · | –
COc1ccc(F)cc1C(=O)C1CCCN(Cc2cccn2-c2ccccn2)C1 (configuration not stated) | – | – | · | – | – | -64
O=C(Nc1cccc(-c2csc(Nc3ccccc3)n2)c1)c1ccccc1 | · | 71 | – | · | · | –
SMILES | STAT3 activator | AHR act | PolyA inh | PERK inhibitor | Hsp70 act | HSF1 inh
CN(C)S(=O)(=O)c1cc(NC(=O)c2ccc(-n3ccnc3)c([N+](=O)[O-])c2)ccc1Cl | · | 53.1 | – | · | · | –
COC(=O)c1cc(C(=O)N2CCN(c3cccc(C)c3C)CC2)cc([N+](=O)[O-])c1 | – | – | 102.5 | – | – | –
CC1=NN(c2nc3ccccc3[nH]2)C(=O)C1Cc1ccccc1 (configuration not stated) | · | – | – | – | · | –
O=C(O)c1ccc(N/N=C/c2ccc(C(F)(F)F)cc2)cc1 | – | – | – | – | – | -66.4
CCN1CCN(Cc2ccc(NC(=O)c3ccc(C)c(NC(=O)c4c[nH]c5cc(C(F)(F)F)ccc5c4=O)c3)cc2C(F)(F)F)CC1 | · | – | – | · | · | –
O=C(O)C1c2ccccc2C(=O)N(Cc2ccc(F)cc2)C1c1ccncc1 (configuration not stated) | · | – | – | – | · | –
COc1ccc(Nc2nc(N)nc(CSc3n[nH]c(-c4ccccc4)n3)n2)cc1 | – | 48.6 | – | – | – | –
COc1ccc(C(=O)NCC(=O)OC2CCCCC2=O)cc1 (configuration not stated) | – | – | – | 3.6 | – | –
Cc1ccccc1N=C1SCCN1C(=O)CN1C(=O)NC2(CCCC2)C1=O | · | – | – | · | · | –
Cc1c(O)ccc2c3c(c(=O)oc12)CCCC3 | – | – | · | 3.7 | – | ·
O=c1c2[nH]c3ccc(F)cc3c2ncn1CCCN1CCOCC1 | – | – | – | – | – | –
COC(=O)c1cc(S(=O)(=O)N2CCC(c3cc(OC)ccc3OC)C2)c[nH]1 (configuration not stated) | · | – | – | · | · | –
Nc1nc(-c2ccccc2)c(N=Nc2cccc3ccccc23)s1 | – | 70.1 | – | – | – | –
CSc1nc(C)cc(Oc2ccccc2)n1 | – | – | – | – | – | –
O=C(NCCc1ccc(F)cc1)Nc1ccc2c(c1)OCO2 | – | – | – | – | – | –
CCOC(=O)C1CCCN(C(=O)c2cc3cc(F)ccc3[nH]2)C1 (configuration not stated) | · | 50 | – | · | · | –
CCc1nnc(NC(=O)c2cc(-c3ccncc3)nc3ccccc23)s1 | · | 62 | – | – | · | –
CCCS(=O)(=O)N1CCCC(C(=O)Oc2ccc(C)c(C)c2)C1 (configuration not stated) | · | – | – | · | · | –
CC1CCCN(C(=O)C2CCN(S(=O)(=O)c3cccc4nonc34)CC2)C1 (configuration not stated) | · | – | – | · | · | –
CCCCN=C(Nc1ccc(Cl)cc1)c1cccnc1 | – | 88 | – | – | – | –
CCOC(=O)c1[nH]c2ccccc2c1NC(=O)CC(C)C | · | – | – | · | · | –
O=C(Nc1nnc(C2CCCCC2)s1)c1cccs1 | – | 77 | – | – | – | –
CC(C)CC1c2[nH]c3ccccc3c2CCN1C(=O)C1CCOCC1 (configuration not stated) | – | – | – | – | – | –
Oc1cccc(/C=N/Nc2cccc3cccnc23)c1 | – | · | – | – | – | –
O=C(Nc1nccs1)c1ccc(-c2ccccc2Cl)o1 | – | 54 | – | – | – | –
SMILES | STAT3 activator | AHR act | PolyA inh | PERK inhibitor | Hsp70 act | HSF1 inh
CC1CCCN(C(C(=O)Nc2ccc3c(c2)OCO3)c2ccccc2)C1 (configuration not stated) | · | 47.2 | – | · | · | –
COc1cc(OC)c(OC)cc1CN1CCN(Cc2ccco2)CC1 | · | – | – | · | · | –
COc1ccc(NC(=O)Nc2ccccc2OC)cc1 | – | – | – | – | – | –
Cc1ccc(NC(=O)CN2C(=O)N/C(=C/c3ccc(N4CCOCC4)cc3)C2=O)cc1 | – | 58.0 | – | – | – | –
S=C(NCCc1ccccc1)N1CCN(Cc2ccc(Cl)c(Cl)c2)CC1 | – | – | – | – | – | -62
COc1cccc(NC(=O)CSc2nc3scc(C)c3c(=O)[nH]2)c1 | · | – | – | · | · | –
CCn1ncc(C(=O)Nc2cccc(Cl)c2)c1C | – | 79.2 | – | – | – | –
C=CCNC(=O)Nc1ccc(F)cc1F | – | – | – | 3.4 | – | –
COc1ccccc1NC(=O)Cc1nn(C)c(=O)c2ccccc12 | – | 64.2 | – | – | – | –
Cc1ccc(Cl)c2sc(NC(=O)C3=COCCO3)nc12 | · | 58 | – | · | · | –
N#C/C(=C/c1cccnc1)c1ccccc1 | · | – | – | · | · | –
O=c1c2c(nc3nc(NCc4cccc(Cl)c4)[nH]n13)CCC2 | – | – | – | – | – | –
